Laboratory results reported in ChEMBL document CHEMBL3351398, “Discovery of a Potent and Selective DGAT1 Inhibitor with a Piperidinyl-oxy-cyclohexanecarboxylic Acid Moiety” (ACS Med Chem Lett, 2014).
Converted amounts (≈) assume the structure as drawn.

What was measured:
Plasma [1] = assay: Drug level in plasma of C57BL/6 mouse assessed as cis-4-((1-(5-(5-(trifluoromethyl)-1H-benzo[d]imidazol-2-yl)pyridin-2-yl)piperidin-4-yl)oxy)cyclohexanecarboxylic acid level at 10 mg/kg, po after 24 hrs; type: ADME, organism-based; parameters: dose 10 mg/kg, route oral; conditions: in vivo
Outline: (§1)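 Tissue distribution in C57BL/6 mice. A single oral dose of 10 mg/kg was given as a solution in EtOH/PEG400/water (10:50:40). Parent and its cis isomer were both measured, in μM, in plasma, liver, small intestine, adipose fat and skin at 3 h and 24 h.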

[2] = Drug level in adipose fat of C57BL/6 mouse at 10 mg/kg, po after 24 hrs; type: ADME, organism-based, Adipose tissue; parameters: dose 10 mg/kg, route oral; conditions: read-out: Drug uptake; outline: as §1
Plasma [3] = assay: Drug level in plasma of C57BL/6 mouse assessed as cis-4-((1-(5-(5-(trifluoromethyl)-1H-benzo[d]imidazol-2-yl)pyridin-2-yl)piperidin-4-yl)oxy)cyclohexanecarboxylic acid level at 10 mg/kg, po after 3 hrs; type: ADME, organism-based; parameters: dose 10 mg/kg, route oral; conditions: in vivo; outline: as §1
Salmonella typhimurium [4] = assay: Induction of mutagenicity in Salmonella typhimurium TA98 assessed as increase in number of revertants in presence of metabolic activation; type: toxicity, organism-based; conditions: salmonella enterica subsp. enterica serovar typhimurium
Outline: (§2)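 Microbial reverse-mutation (Ames) test in strains TA1535, TA98 and TA100, with and without metabolic activation. The concentration range was 30 to 5000 μg/plate. A positive call required a 2-fold or greater increase in revertants relative to the solvent control.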

Rattus norvegicus = assay: Inhibition of plasma triglyceride accumulation in Sprague-Dawley rat at 1 mg/kg, po dosed 2 hrs before lipid challenge and measured at 18 hrs by lipid tolerance test; type: functional
Outline: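 Rat lipid tolerance test at oral doses of 1 and 3 mpk. Reduction of lipid excursion was normalized to a reference DGAT1 inhibitor given at 10 mpk, set as 100%. Plasma drug levels were the parent and its cis isomer combined, measured 4 h after oral dosing.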

[5] = molecular target: T1, Sterol O-acyltransferase 1 (Homo sapiens, UniProt P35610); assay: Inhibition of human ACAT1
T1 sequence (P35610 whole entry): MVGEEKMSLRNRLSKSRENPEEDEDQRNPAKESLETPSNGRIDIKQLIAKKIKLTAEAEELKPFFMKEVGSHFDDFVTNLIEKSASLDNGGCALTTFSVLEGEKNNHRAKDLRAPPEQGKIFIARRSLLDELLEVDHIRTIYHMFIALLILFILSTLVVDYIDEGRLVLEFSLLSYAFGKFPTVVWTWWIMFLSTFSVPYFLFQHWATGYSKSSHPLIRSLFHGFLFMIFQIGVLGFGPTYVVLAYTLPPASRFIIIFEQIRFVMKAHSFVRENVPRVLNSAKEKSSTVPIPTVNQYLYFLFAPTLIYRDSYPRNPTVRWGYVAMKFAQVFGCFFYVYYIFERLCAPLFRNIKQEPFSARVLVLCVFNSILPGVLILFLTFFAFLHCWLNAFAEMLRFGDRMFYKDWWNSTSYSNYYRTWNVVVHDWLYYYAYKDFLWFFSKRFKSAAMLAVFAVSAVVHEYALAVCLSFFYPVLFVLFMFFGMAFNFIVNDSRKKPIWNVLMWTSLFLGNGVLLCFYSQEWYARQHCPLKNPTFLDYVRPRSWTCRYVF

[6] = AUC in Sprague-Dawley rat at 2 mg/kg, po; type: ADME, organism-based; parameters: dose 2 mg/kg, route oral; conditions: plasma
[7] = Half life in Beagle dog at 1 mg/kg, iv or 4 mg/kg, po; type: ADME, organism-based, Canis lupus familiaris; conditions: in vivo
Outline: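 Single-dose pharmacokinetics. Beagle dogs were dosed at 1 mg/kg iv as a solution in 30% captisol (pH 8) and at 4 mg/kg po in 0.5 methylcellulose.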

[8] = Drug level in adipose fat of C57BL/6 mouse at 10 mg/kg, po after 3 hrs; type: ADME, organism-based, Adipose tissue; parameters: dose 10 mg/kg, route oral; conditions: read-out: Drug uptake; outline: as §1
Salmonella typhimurium [9] = assay: Induction of mutagenicity in Salmonella typhimurium TA1535 assessed as increase in number of revertants in presence of metabolic activation; type: toxicity, organism-based; conditions: salmonella enterica subsp. enterica serovar typhimurium; outline: as §2
Salmonella typhimurium [10] = assay: Induction of mutagenicity in Salmonella typhimurium TA1535 assessed as increase in number of revertants in absence of metabolic activation; type: toxicity, organism-based; conditions: salmonella enterica subsp. enterica serovar typhimurium; outline: as §2
[11] = molecular target: T2, Diacylglycerol O-acyltransferase 1 (Mus musculus, UniProt Q9Z2A7); assay: Inhibition of mouse DGAT1
T2 sequence (Q9Z2A7 whole entry): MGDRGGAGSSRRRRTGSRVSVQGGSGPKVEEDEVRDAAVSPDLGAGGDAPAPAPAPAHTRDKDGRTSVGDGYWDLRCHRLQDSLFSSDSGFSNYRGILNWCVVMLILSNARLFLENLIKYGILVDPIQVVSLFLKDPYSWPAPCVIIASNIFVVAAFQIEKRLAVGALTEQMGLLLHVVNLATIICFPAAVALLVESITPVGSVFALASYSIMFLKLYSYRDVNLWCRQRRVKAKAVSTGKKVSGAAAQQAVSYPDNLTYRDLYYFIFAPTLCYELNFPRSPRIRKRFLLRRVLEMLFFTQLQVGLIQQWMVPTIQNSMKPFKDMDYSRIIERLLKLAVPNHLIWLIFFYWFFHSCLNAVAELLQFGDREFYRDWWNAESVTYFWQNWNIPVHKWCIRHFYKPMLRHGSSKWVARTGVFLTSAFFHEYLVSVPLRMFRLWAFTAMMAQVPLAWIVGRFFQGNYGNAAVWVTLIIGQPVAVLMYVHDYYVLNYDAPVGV

[12] = Drug level in liver of C57BL/6 mouse at 10 mg/kg, po after 24 hrs; type: ADME, organism-based; parameters: dose 10 mg/kg, route oral; conditions: read-out: Drug uptake; outline: as §1
Zone of skin = assay: Drug level in skin of C57BL/6 mouse assessed as cis-4-((1-(5-(5-(trifluoromethyl)-1H-benzo[d]imidazol-2-yl)pyridin-2-yl)piperidin-4-yl)oxy)cyclohexanecarboxylic acid level at 10 mg/kg, po after 24 hrs; type: ADME, organism-based; parameters: dose 10 mg/kg, route oral; conditions: in vivo, read-out: Drug uptake; outline: as §1
[13] = Solubility in PBS buffer at pH 7; type: physicochemical
Outline: (§3)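 High-throughput solubility test in PBS buffer at pH 2 and at pH 7. Free form and salt forms (TFA, formate, ammonium) were tested separately.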

[14] = Drug level in adipose fat of C57BL/6 mouse assessed as cis-4-((1-(5-(5-(trifluoromethyl)-1H-benzo[d]imidazol-2-yl)pyridin-2-yl)piperidin-4-yl)oxy)cyclohexanecarboxylic acid level at 10 mg/kg, po after 3 hrs; type: ADME, organism-based, Adipose tissue; parameters: dose 10 mg/kg, route oral; conditions: in vivo, read-out: Drug uptake; outline: as §1
Adenosine receptor A2a = Adenosine receptor A2a (Homo sapiens, UniProt P29274); assay: Binding affinity to human A2A receptor
Outline: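 Recombinant human A2A receptor was tested in an in-house radioligand competition binding assay. The value is reported as Ki.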

[15] = molecular target: Voltage-gated inwardly rectifying potassium channel KCNH2 (Homo sapiens, UniProt Q12809); assay: Displacement of radiolabeled MK499 from human ERG
Outline: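 hERG off-target activity was measured in a competitive binding assay against radiolabeled MK-499. The value is reported as Ki.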

[16] = Volume of distribution at steady state in Sprague-Dawley rat at 1 mg/kg, iv or 2 mg/kg, po; type: ADME, organism-based; conditions: in vivo, read-out: Vdss
Outline: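 Sprague–Dawley rats were dosed as a solution in EtOH/PEG400/water (10:50:40), 1 mg/kg iv and 2 mg/kg po. Pharmacokinetic parameters were derived from these dosings.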

[17] = Solubility in PBS buffer at pH 2; type: physicochemical; outline: as §3
[18] = Drug level in skin of C57BL/6 mouse at 10 mg/kg, po after 24 hrs; type: ADME, organism-based, Zone of skin; parameters: dose 10 mg/kg, route oral; conditions: read-out: Drug uptake; outline: as §1

Sequence of Adenosine receptor A2a (P29274 whole entry): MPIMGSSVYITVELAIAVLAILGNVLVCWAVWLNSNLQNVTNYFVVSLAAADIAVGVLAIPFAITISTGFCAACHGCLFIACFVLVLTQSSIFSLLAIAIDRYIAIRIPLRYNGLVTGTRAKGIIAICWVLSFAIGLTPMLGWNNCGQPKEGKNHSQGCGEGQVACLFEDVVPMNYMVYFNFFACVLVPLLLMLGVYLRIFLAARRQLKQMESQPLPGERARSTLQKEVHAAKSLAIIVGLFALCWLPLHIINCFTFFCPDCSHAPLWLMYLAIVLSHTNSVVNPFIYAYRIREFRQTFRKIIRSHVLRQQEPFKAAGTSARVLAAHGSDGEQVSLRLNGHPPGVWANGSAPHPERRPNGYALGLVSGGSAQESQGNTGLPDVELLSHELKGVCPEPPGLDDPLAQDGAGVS
Sequence of Voltage-gated inwardly rectifying potassium channel KCNH2 (Q12809 whole entry): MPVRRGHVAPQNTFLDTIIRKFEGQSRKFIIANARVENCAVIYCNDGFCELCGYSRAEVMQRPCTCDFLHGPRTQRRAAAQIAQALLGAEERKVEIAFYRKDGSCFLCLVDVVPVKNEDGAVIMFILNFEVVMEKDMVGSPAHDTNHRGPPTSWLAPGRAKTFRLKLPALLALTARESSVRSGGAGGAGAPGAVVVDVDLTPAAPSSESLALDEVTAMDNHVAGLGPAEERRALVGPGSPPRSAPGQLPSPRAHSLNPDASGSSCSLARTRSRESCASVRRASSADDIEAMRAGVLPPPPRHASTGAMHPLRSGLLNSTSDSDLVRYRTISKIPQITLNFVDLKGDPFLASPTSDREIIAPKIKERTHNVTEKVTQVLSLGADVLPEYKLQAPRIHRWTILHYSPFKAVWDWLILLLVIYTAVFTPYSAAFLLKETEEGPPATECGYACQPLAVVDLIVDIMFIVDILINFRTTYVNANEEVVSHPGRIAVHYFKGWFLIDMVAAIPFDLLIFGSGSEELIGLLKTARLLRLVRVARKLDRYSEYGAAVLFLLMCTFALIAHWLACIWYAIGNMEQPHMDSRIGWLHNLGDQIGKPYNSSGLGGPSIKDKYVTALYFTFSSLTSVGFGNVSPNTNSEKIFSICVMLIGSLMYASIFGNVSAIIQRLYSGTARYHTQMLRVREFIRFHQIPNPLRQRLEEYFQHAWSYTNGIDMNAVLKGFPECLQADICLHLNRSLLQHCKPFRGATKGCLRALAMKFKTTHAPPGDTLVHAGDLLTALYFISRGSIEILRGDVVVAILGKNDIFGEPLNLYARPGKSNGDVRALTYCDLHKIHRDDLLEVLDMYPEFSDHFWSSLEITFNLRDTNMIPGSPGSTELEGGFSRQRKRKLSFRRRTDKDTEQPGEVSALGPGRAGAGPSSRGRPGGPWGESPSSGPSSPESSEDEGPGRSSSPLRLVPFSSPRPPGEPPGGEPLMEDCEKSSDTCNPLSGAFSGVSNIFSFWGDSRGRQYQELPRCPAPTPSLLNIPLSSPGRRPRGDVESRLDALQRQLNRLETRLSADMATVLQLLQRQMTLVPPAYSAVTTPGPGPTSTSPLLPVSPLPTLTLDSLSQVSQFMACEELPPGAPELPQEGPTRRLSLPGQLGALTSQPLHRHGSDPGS

## O=C(O)[C@H]1CC[C@H](OC2CCN(c3ccc(-c4nc5cc(C(F)(F)F)ccc5[nH]4)cn3)CC2)CC1
Plasma [1]
  concentration: < 0.01 µM
[2]
  concentration at 24 h: < 0.01 µM
Plasma [3]
  concentration: 0.054 µM
Salmonella typhimurium [4]
  Activity: Non-toxic
Rattus norvegicus
  inhibition in vivo at 1 mg/kg: 80%
[5]
  IC50: > 10 µM
[6]
  AUC: 1000 nM·h
[7]
  half-life: 1.16 h
[8]
  concentration at 3 h: 0.237 µM
Salmonella typhimurium [9]
  Activity: Non-toxic
Salmonella typhimurium [10]
  Activity: Non-toxic
[11]
  IC50: 0.023 µM
[12]
  concentration at 24 h: 4.02 µM
Zone of skin
  concentration: 0.018 µM
[13]
  solubility: 153 µM (≈ 74.7 µg/mL)
[14]
  concentration: 0.021 µM
Adenosine receptor A2a
  Ki: 4.6 µM
[15]
  Ki: 10 µM
[16]
  Vd: 0.19 L/kg
[17]
  solubility: 167 µM (≈ 81.6 µg/mL)
[18]
  concentration at 24 h: 0.167 µM
